Test results from PMC5582369 (British Journal of Clinical Pharmacology, 2017).

Assays:
[1] = tested on: Na+/H+ exchange; details: healthy volunteers, cited from earlier work
[2] = Cefadroxil plasma pharmacokinetics, phase 1 two-period crossover study; type: in vivo, healthy volunteers (human)
[3] = tested on: PepT1; details: in vitro; cited from earlier work
[4] = Tenapanor plasma concentration; type: in vivo, healthy volunteers (human); details: tenapanor 15 mg b.i.d., day 5
In short: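 Blood was drawn predose and 1, 2 and 4 h after the day-5 morning dose of the test compound (15 mg twice daily from day 1). Plasma was extracted liquid–liquid with a deuterated internal standard, evaporated under nitrogen and reconstituted. Analysis was by LC-MS/MS, validated over 0.500–100 ng ml–1, with a lower limit of quantitation of 0.5 ng ml–1.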

[5] = target: T1, NHE3 (Homo sapiens, UniProt P48764); test: Stool frequency and consistency; type: in vivo, healthy volunteers (human); details: mean ± SD over overall tenapanor 15 mg b.i.d. dosing period; day –1: 3.7 ± 1.0
T1 sequence (P48764 26-834): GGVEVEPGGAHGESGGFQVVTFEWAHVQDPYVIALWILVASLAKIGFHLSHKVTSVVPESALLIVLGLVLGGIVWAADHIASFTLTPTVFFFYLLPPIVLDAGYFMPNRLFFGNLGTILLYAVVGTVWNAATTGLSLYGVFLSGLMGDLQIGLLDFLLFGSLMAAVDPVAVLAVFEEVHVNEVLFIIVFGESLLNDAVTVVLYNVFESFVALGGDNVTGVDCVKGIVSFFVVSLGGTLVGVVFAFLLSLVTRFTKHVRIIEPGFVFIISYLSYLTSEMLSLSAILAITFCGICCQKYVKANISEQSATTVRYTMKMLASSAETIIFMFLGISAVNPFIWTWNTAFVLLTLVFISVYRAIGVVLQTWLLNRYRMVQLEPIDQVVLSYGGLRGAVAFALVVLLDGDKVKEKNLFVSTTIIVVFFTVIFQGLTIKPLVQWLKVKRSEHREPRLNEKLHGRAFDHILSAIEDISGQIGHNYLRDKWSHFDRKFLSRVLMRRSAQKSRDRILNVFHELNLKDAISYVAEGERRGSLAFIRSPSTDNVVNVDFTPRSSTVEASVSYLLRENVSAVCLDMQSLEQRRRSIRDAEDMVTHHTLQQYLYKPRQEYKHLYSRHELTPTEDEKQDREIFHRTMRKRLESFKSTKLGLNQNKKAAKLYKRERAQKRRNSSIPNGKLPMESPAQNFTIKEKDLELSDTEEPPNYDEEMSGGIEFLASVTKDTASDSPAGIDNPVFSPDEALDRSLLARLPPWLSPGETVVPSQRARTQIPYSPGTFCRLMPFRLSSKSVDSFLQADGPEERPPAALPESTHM

[6] = Safety and tolerability assessments; type: in vivo, healthy volunteers (human)
In short: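 Healthy adults (18–50 y, BMI 18–30 kg m–2, 50–100 kg) got the oral test compound 15 mg twice daily for 4 days, then a single 15 mg dose with a 500 mg probe cephalosporin on day 5, 5–10 min before standardized meals. Adverse events were monitored from screening to follow-up, 7–10 days after the last dose. Vital signs, ECGs, physical exams and clinical labs were also collected.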

[7] = whole study, all AEs occurred in the tenapanor treatment period

For `N=C(N)NC(=O)c1nc(Cl)c(N)nc1N` [Amiloride], the “Effect on gastrointestinal uptake of amoxicillin” value [1] is given as “decrease the gastrointestinal uptake” and the “Effect on amoxicillin absorption in the gut” value ([1]; jejunal perfusion with amiloride and amoxicillin) is given as “did not affect amoxicillin absorption”.

For `CC1=C(C(=O)O)N2C(=O)[C@@H](NC(=O)[C@H](N)c3ccc(O)cc3)[C@H]2SC1` [Cefadroxil], the “t½ (apparent terminal half-life) of cefadroxil” value ([2]; cefadroxil 500 mg alone, geometric mean (GCV, %), n = 28) is listed as 2.0 (11.1) h, the Tmax ([2]; human, plasma, oral, 500 mg) is listed as 1.5 h and the “Affinity for PepT1” value [3] is listed as “moderate affinity”.

In the case of `CN1Cc2c(Cl)cc(Cl)cc2[C@H](c2cccc(S(=O)(=O)NCCOCCOCCNC(=O)NCCCCNC(=O)NCCOCCOCCNS(=O)(=O)c3cccc([C@@H]4CN(C)Cc5c(Cl)cc(Cl)cc54)c3)c2)C1` [Tenapanor], the “Detection of tenapanor in plasma” value [4] was “not detected in plasma”, the “BSFS score (stool consistency)” value [5] was 5.4 ± 1.2 and the “Serious AEs or discontinuations due to AEs” value ([6]; during the study, 28 volunteers) was “No serious AEs or discontinuations due to AEs”. The Tolerability ([6]; tenapanor 15 mg b.i.d., 28 volunteers) was “generally well tolerated”, the “Abdominal distension (n volunteers)” value [6, 7] was 4 and the “Abdominal pain (n volunteers)” value [6, 7] was 4. For the same compound, the “Abnormal gastrointestinal sounds (n volunteers)” value [6, 7] was 3, the “Diarrhoea (n volunteers)” value [6, 7] was 2 and the “Flatulence (n volunteers)” value [6, 7] was 2.
